5HT1E antag: 5-HT1E (human) receptor antagonism | 0.99% of 65,000 active | inhibition, % at 6 µM | AID 571 | P28566 | CHO 5-HT1E Ga15 NFAT-bla reporter, FRET, antagonist;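 active = inhibition above a set limit, the mean inhibition across every tested compound plus 3 SD, cut at about 29% in these data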;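 also: signal is the 460 over 535 nm emission ratio of beta-lactamase substrate; 0% = agonist plus DMSO wells and 100% = wells without agonist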
Target sequence (P28566 whole entry, looked up): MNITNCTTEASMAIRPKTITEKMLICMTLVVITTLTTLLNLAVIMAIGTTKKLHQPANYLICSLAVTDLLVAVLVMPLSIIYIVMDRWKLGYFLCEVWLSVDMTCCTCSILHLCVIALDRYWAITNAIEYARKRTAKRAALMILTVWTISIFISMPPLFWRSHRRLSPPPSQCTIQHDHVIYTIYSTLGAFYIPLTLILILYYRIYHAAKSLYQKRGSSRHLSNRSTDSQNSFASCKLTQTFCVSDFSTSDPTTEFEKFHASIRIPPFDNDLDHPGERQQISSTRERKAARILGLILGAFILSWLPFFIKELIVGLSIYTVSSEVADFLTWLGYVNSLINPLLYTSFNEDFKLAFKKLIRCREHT
S1P3 ag: activates the human S1P3 receptor | Q99500 | S1P3 NFAT-BLA reporter cells, agonism, FRET ratio; relative to 1 µM S1P, basal subtracted | activation, % at 4.5 µM | 0.1% of 60,000 active | AID 373;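 active = activation above the screen-wide mean plus 3 SD, cut at about 4.5% in these data, passing the limit was not always enough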
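Assay system: stable CHO line with human S1P3, Gα16, NFAT-BLA reporter; Detection: FRET β-lactamase substrate fluorescence, excitation 405 nm, 460/535 nm emission ratio, background-subtracted; Read-out: percent activation versus median 1 µM S1P response, basal-subtracted, per plate; Incubation: cells plated overnight, compound 4 h 37 °C, substrate 2 h RT.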
5-HT1A blocker: antagonists of human 5-HT1a serotonin receptor | P08908 | CHO 5-HT1a Ga15 NFAT-bla reporter, antagonist mode | inhibition, % at 10 µM | 0.68% of 62,000 active | AID 612;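 active = inhibition above the mean of all tested compounds plus 3 SD, cut at about 43% in these data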;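 also: receptor stimulated by 5-CT agonist at 100 nM near EC80; beta-lactamase reporter measured by ratiometric fluorescence of a cleavable substrate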
5HT1a ag: agonists of human 5-HT1a serotonin receptor; P08908; activation, % at 10 µM; 0.56% of 65,000 active; AID 567; CHO 5-HT1a Ga15 NFAT-bla reporter, FRET ratio; 0% basal, 100% maximal reference agonist;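 active = activation above the screen-wide mean activation plus 3 SD, cut at about 19% in these data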;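 also: 0% = DMSO wells and 100% = 5-CT at EC100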
S1P1 ag-PAM: activates or potentiates agonism at human S1P1 receptor; P21453; S1P1 CRE-bla cells, forskolin, beta-lactamase FRET, potentiator mode; S1P1 agonist co-added at EC20, 2 nM; 100% = saturating reference agonist, 0% = basal; activation, % at 9.5 µM; 0.57% of 56,000 active; AID 449;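 active = activation above a cutoff set at the mean activation of all tested compounds plus 3 SD, cut at about 54% in these data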;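 also: forskolin at 4 µM as EC80 and the EC20 agonist is SEW2871; 100% = SEW2871 at its EC100 plus forskolin at EC80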
Target sequence (P21453 whole entry, looked up): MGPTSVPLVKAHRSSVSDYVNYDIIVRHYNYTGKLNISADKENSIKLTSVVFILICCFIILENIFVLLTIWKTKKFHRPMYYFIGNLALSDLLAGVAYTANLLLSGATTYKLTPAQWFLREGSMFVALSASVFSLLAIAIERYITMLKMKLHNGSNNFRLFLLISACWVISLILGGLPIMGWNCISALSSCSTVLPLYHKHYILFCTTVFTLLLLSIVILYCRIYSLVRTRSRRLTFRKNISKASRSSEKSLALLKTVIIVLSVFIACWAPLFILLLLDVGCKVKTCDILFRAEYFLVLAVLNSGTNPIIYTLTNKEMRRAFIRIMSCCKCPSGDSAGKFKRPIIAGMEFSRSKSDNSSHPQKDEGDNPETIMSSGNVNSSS
5HT1E ag: agonists of human 5-HT1E serotonin receptor. P28566. CHO 5-HT1E Ga15 NFAT-bla reporter, FRET; 0% DMSO wells, 100% control agonist wells. activation, % at 6 µM. 0.69% of 65,000 active. AID 574;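 active = activation above a set limit, the screen-wide mean activation plus 3 SD, cut at about 8.5% in these data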;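 also: 100% = positive control agonist at 1 µM giving full maximal response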
An asterisk follows results filed as active; nt = no result shown. Rows were chosen to be rich in hits. Some 3% of all compounds tested hit in one or more screens of this group.

SMILES	5HT1E antag	S1P3 ag	5-HT1A blocker	5HT1a ag	S1P1 ag-PAM	5HT1E ag
CC(C)[C@H]1C(=O)N2CCC[C@H]2[C@]2(O)O[C@](NC(=O)[C@@H]3C=C4c5cccc6[nH]cc(c56)C[C@H]4N(C)C3)(C(C)C)C(=O)N12	-1.2	18.0	nt	102.4*	-37.8	4.0
CN1CCC2(CC1)NC(=O)C1=C(CN(C)CC1)N2	0.9	-0.3	-9.8	-0.8	-8.2	-0.5
CCCCc1ccc2[nH]cc(CCN)c2c1	-3.4	0.4	-8.2	68.7*	4.0	106.3*
c1ccc2c(CN3CCCCCCC3)c[nH]c2c1	0.0	3.6	34.3	1.5	nt	-0.9
COc1cc2nc(CN3CC=C(c4ccccc4)CC3)[nH]c(=O)c2cc1OC	1.0	0.8	44.1*	1.1	22.0	0.4
CCn1nc(-c2cccs2)nc2c(=O)n(C)c(=O)nc1-2	95.9*	-2.1	81.9*	10.7	96.2*	1.3
COc1cccc(N2CCN(Cc3ccc(Cl)cc3)CC2)c1	0.3	-1.1	-5.4	-1.2	-19.3	8.0
O[C@@H]1CCCC[C@H]1N1CCC(c2ccccc2)CC1	5.2	-0.4	8.7	-0.8	0.6	-0.2
COCCCn1c(N)c(C(=O)NCCC(C)C)c2nc3ccccc3nc21	-20.7	10.2*	-32.2	34.0*	-112.2	11.9*
O=C(CN1CCN(CCO)CC1)Nc1ccc(Cl)cc1C(=O)c1ccccc1	7.6	-1.3	nt	-1.0	6.2	-0.7
O=C1c2ccccc2C2(c3ccc(Cl)cc3)NCCN12 (stereo unspecified)	2.3	-0.8	-43.8	-3.7	5.9	-0.6
Cc1[nH]c2c(Cl)cccc2c1CCN	6.9	-0.7	5.9	-1.5	5.2	71.4*
Nc1ccc(N2CCN(Cc3ccccc3Cl)CC2)c(Cl)c1	-8.5	-1.4	3.4	-0.3	3.7	-0.8
Clc1ccc(COC(Cn2ccnc2)c2ccc(Cl)cc2Cl)c(Cl)c1 (stereo unspecified)	15.8	-4.5	nt	2.4	-10.9	-0.7
COc1cc2c(cc1OC)-c1c(OC)c(OC)cc3c1C(C2)N(C)CC3 (stereo unspecified)	23.5	0.3	2.6	6.3	-20.7	25.1*
COc1cccc(OC)c1C1=NCC(=O)Nc2c1oc1ccc(Br)cc21	79.7*	-1.1	71.1*	-2.1	3.7	-0.6
CN1CCN(CC(=O)Nc2ccc(Cl)cc2C(=O)c2ccccc2)CC1	-4.4	-1.0	-3.5	1.9	-11.1	10.4*
CN1CC=C(c2c[nH]c3ccccc23)CC1	-6.9	-1.7	-1.9	14.7	8.7	105.9*
COc1ccc(Cn2c(N)c(C(=O)NCc3ccco3)c3nc4ccccc4nc32)cc1	6.6	7.5*	20.9	-4.4	-298.5	0.3
COc1ccccc1N1CCN(Cc2ccccc2Cl)CC1	-1.0	-0.7	20.0	-1.0	-14.8	8.0
Cc1cccnc1NC1=NCC(C)S1 (stereo unspecified)	-3.8	-0.7	-1.7	-0.4	-20.4	-0.4
O=C1C2CCCN2C(c2cccc(Cl)c2)N1c1ccccn1 (stereo unspecified)	-5.0	-0.1	5.6	1.5	12.4	0.5
CC(C)n1cc(C(=O)N(CC(=O)NC2CCCC2)Cc2ccccc2)cn1	0.9	-0.6	-0.6	0.8	-10.9	-0.1
COc1ccccc1N1CCN(Cc2cccc(OC)c2O)CC1	5.2	-1.1	32.1	2.5	nt	12.6*
CN(C)P(=O)(C(Cl)=C(N1CCCCC1)N1CCCCC1)N(C)C	0.2	-1.1	43.0*	-6.4	1.0	0.0
SMILES	5HT1E antag	S1P3 ag	5-HT1A blocker	5HT1a ag	S1P1 ag-PAM	5HT1E ag
Cc1ccccc1C1=NCC(=O)N(CC(=O)NCc2ccco2)c2sc3c(c21)CCCC3	-5.8	1.1	9.9	2.0	5.5	1.3
Nc1c(C(=O)NCc2ccco2)c2nc3ccccc3nc2n1Cc1ccc(F)cc1	-14.1	12.4	nt	15.8	-63.6	2.4
CCCCC12CNCC(C)(CNC1)C2=O	-7.5	0.2	-12.3	86.3*	-11.9	0.3
O=C(CCCN1CCC2(CC1)C(=O)NCN2c1ccccc1)c1ccc(F)cc1	-30.4	-0.5	nt	-1.6	-37.2	16.0*
CC(C)Cc1[nH]c(=O)c(C#N)c2c1CCC2	-12.8	-3.0	nt	1.7	-18.4	0.0
CC(C)[C@@]1(NC(=O)[C@@H]2C=C3c4cccc5[nH]cc(c45)C[C@H]3N(C)C2)O[C@@]2(O)[C@@H]3CCCN3C(=O)[C@H](Cc3ccccc3)N2C1=O	7.3	-1.5	nt	112.9*	7.3	9.1*
CP(C)(=O)CCC(=O)O	-4.3	-1.3	-1.1	-1.4	-17.6	0.9
COc1ccc(CC2C(=O)N(C)C(=O)N(C)C2=O)c(OC)c1	-4.5	-0.5	-51.5	22.3*	-46.1	0.0
Cn1c(O)c(C(=NCCN2CCCCC2)c2ccccc2Cl)c(=O)n(C)c1=O	-11.2	-0.2	42.9*	-0.5	-19.3	-0.9
COc1cc(C2NCc3ccccc3-n3cccc32)ccc1O (stereo unspecified)	-0.1	-0.4	3.9	-1.7	28.9	-0.3
CCC(=NCCOc1ccc(Cl)cc1)c1c(O)n(C)c(=O)n(C)c1=O	16.1	-6.6	nt	0.2	62.2*	-1.5
CC(C)(C)c1ccc(O)c(CN2CCN(c3ccccc3)CC2)c1	-4.0	-0.3	64.2*	-2.5	-38.5	4.2
Cc1cccc(-c2nc3ccccc3c(=O)n2-n2cccc2)c1	6.7	-0.9	1.4	-2.2	-7.7	0.6
COc1ccccc1N1CCN(Cc2ccccc2F)CC1	-5.5	-0.9	6.2	1.2	-20.3	17.8*
CC12CN3CC(C)(CN(C1)C31CCSCC1)C2=O	-7.3	0.4	-12.0	0.2	-8.8	-0.2
CCCCc1nc(N2CCNCC2)c(C#N)c2c1CSC(C)(C)C2	9.2	-2.6	nt	-1.5	-19.6	10.2*
CC1(C)CC2(CCO1)NCCN1C(=O)CSC12 (stereo unspecified)	0.7	-1.4	0.0	-3.2	-10.3	0.0
CC(C)[C@@]1(NC(=O)[C@@H]2C[C@@H]3c4cccc5[nH]cc(c45)C[C@H]3N(C)C2)O[C@@]2(O)[C@@H]3CCCN3C(=O)[C@H](Cc3ccccc3)N2C1=O	-11.6	0.2	nt	95.9*	-46.4	1.7
CCCCCCn1c(N)c(C(=O)NCCN2CCOCC2)c2nc3ccccc3nc21	2.8	10.0*	-19.1	10.8	-129.7	3.0
COc1ccccc1N1CCN(Cc2c(F)cccc2F)CC1	11.0	-1.1	-0.4	-0.8	-6.6	1.6
CN(C)C=C1C(=O)N(C2CCCCC2)C(=O)N(C2CCCCC2)C1=O	6.2	-0.2	5.1	-1.7	6.9	5.6
CC(=O)Nc1ccccc1OP1(=O)COc2ccccc2OC1	-8.1	-0.3	-13.7	0.3	0.7	0.4
O=C1CN=C(c2ccccc2)c2oc3ccc(Br)cc3c2N1	10.0	-1.1	14.7	0.0	-30.7	0.4
COc1cccc(N2CCN(Cc3cccc(Cl)c3)CC2)c1	33.8*	-1.9	-8.6	1.9	-1.4	0.1
CCC(=NCCN1CCCCC1)c1c(O)n(C)c(=O)n(C)c1=O	-6.5	-2.1	nt	-0.7	-3.7	-0.5
O=C(C1CC(=O)N(c2ccc(F)c(Cl)c2)C1)N1CCC2(CC1)OCCO2 (stereo unspecified)	5.3	-0.1	0.9	0.6	8.2	-1.2
Cc1[nH]c2ccccc2c1C1=CCNCC1	-8.7	0.5	-15.9	0.4	14.7	90.6*

Screens as filed in PubChem.
